A short description of data set [1]: Tested in vitro for Half- life period of the compound. Format: ADME.
In data set [2] the test system is L1210. Briefly: Tested for Mean survival days against mouse leukemia L1210 cells. Format: functional. The gist of the method: (§1)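 Male BDF1 hybrid mice inoculated ip with 10⁶ L1210 lymphoid leukemia cells; compounds dissolved in distilled water, given ip once daily for 3 days starting 24 h after implantation (day 1). %ILS = 100(T/C−1) versus untreated tumor-bearing controls, counting 60-day survivors; 60-day survivors tallied per treated group.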

Data set [3] relates to L1210. Briefly: Tested for Maximal effective dose against mouse leukemia L1210 cells. Format: functional. The gist of the method: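 Male BDF1 hybrid mice inoculated ip with 10⁶ L1210 lymphoid leukemia cells; compounds in distilled water given ip once daily for 3 days starting 24 h after implantation (day 1). Percent ILS = 100(T/C-1) versus untreated tumor-bearing controls, counting 60-day survivors. Maximal effective dose recorded.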

Data set [4] relates to L1210. Briefly: Tested for Percent increase in life span against mouse leukemia L1210 cells. It is filed as functional. The gist of the method:
as §1

Data set [5] deals with L1210. Briefly: Tested for ratio of maximal effective dose/the dose which gives 30% ILS against mouse leukemia L1210 cells. It is filed as cell-based. The procedure, abridged:
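In the L1210 model (male BDF1 mice, 10⁶ cells ip, ip dosing in distilled water once daily on days 1–3), therapeutic index is the maximal effective dose divided by the dose giving 30% ILS. ILS = 100(T/C-1), 60-day survivors included.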

For data set [6], the system named is L1210. Briefly: Tested for Number of 60 days survivors per 5 treated mice against mouse leukemia L1210 cells. Format: functional. The gist of the method: as §1
Data set [7] in a line: Tested for the toxicity after ip administration in SLC-BDF1 male mice. It is filed as organism-based. To be noted: SLC-BDF1, mouse, in vivo. The gist of the method:
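SLC-BDF1 male mice, 5 weeks old, six per group, single intraperitoneal injection; deaths observed for 21 days; LD50 with 95% fiducial limits by the Litchfield-Wilcoxon method.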

Data set [8] in a line: Tested for the toxicity after iv administration in SLC-BDF1 male mice. The following applies: SLC-BDF1, mouse, in vivo. It is filed as organism-based. The gist of the method: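 SLC-BDF1 male mice, 5 weeks old, six per group, single intravenous injection; deaths observed for 21 days; LD50 with 95% fiducial limits by the Litchfield-Wilcoxon method.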

A word on the half-life: it is the time needed for the level to fall by half in the phase considered. One may read the ILS as how much longer treated animals lived than controls. For the compound `NC(=O)CCNC(=O)N(CCCl)N=O`, the half-life in data set [1] was found to be 61 min. Moreover, in data set [2], the Mean survival days was above 60. In data set [3], this compound gave a maximal effective dose of 16 mg/kg/day. For the same compound, the ILS in data set [4] is above 733.3%. Further, in data set [5], the Therapeutic index is listed as 15.2. This compound returned a Survivors in data set [6] of 5.

In general, LD50 refers to the dose expected to kill half of the subjects tested. Lower therefore signals greater toxicity. `NC(=O)C1CCCN1C(=O)N(CCCl)N=O` (centres undefined) came in with a half-life in data set [1] of 295 min. Further, in data set [2], the Mean survival days was above 25.2. In data set [3], the maximal effective dose came out at 64 mg/kg/day. In data set [4], the ILS was above 250%. The Therapeutic index in data set [5] amounted to 5.6. Also, the Survivors in data set [6] was determined as 1. The values for the 50% lethal dose (LD50) in data set [7] and in data set [8] were 220 mg/kg and 195 mg/kg, respectively.

As to `CC(O)C(NC(=O)N(CCCl)N=O)C(N)=O` (centres undefined), in data set [1], the half-life was 23.3 min. Also, the Mean survival days in data set [2] was above 60. In data set [3], this compound registered a maximal effective dose of 8 mg/kg/day. In data set [4], this compound displayed an ILS above 757.1%. Further, the Therapeutic index in data set [5] came to 40. The Survivors in data set [6] is given as 5.

`NC(=O)C(CO)NC(=O)N(CCCl)N=O` (centres undefined) returned a half-life in data set [1] of 19.8 min. Also, in data set [2], the Mean survival days is above 60. The maximal effective dose in data set [3] was 8 mg/kg/day. In data set [4], the increase in life span (ILS) was above 757.1%. Besides, in data set [5], the Therapeutic index was found to be 40. Moreover, the Survivors in data set [6] is given as 5.

Take `NC(=O)C(Cc1ccc(O)cc1)NC(=O)N(CCCl)N=O` (centres undefined): the Mean survival days in data set [2] is on record as above 35.4. In addition, the maximal effective dose in data set [3] worked out at 16 mg/kg/day. Besides, in data set [4], the ILS is listed as above 342.5%. Moreover, in data set [5], the Therapeutic index is listed as 10. In data set [6], this compound showed a Survivors of 2.

As to `NC(=O)CC(NC(=O)N(CCCl)N=O)C(N)=O` (centres undefined), in data set [1], the half-life worked out at 32.1 min. Besides, the Mean survival days in data set [2] is recorded as above 42.8. The compound further registered a maximal effective dose in data set [3] of 8 mg/kg/day. The compound also came in with an ILS in data set [4] above 494.4%. In addition, the Therapeutic index in data set [5] came to 15.7. Further, the Survivors in data set [6] amounted to 2.

In data set [1], `CSCCC(NC(=O)N(CCCl)N=O)C(N)=O` (centres undefined) came in with a half-life of 38.1 min. The Mean survival days in data set [2] is reported as 27.2. For the same compound, in data set [3], the maximal effective dose was 16 mg/kg/day. The compound also registered an ILS in data set [4] of 277.8%. In addition, the Therapeutic index in data set [5] is 5.9. In data set [6], this compound had a Survivors of 0.

The compound `CC(C)C(NC(=O)N(CCCl)N=O)C(N)=O` (centres undefined) gave a half-life in data set [1] of 44.5 min. The compound also had a Mean survival days in data set [2] above 60. Moreover, in data set [3], the maximal effective dose stood at 8 mg/kg/day. Besides, in data set [4], the ILS is recorded as above 757.1%. Further, the Therapeutic index in data set [5] came to 15.7. In data set [6], this compound gave a Survivors of 5.

`NC(=O)CNC(=O)N(CCCl)N=O` returned a half-life in data set [1] of 44 min. This compound also had a Mean survival days in data set [2] above 60. This compound also returned a maximal effective dose in data set [3] of 16 mg/kg/day. In data set [4], this compound gave an ILS above 679.2%. The Therapeutic index in data set [5] was 36.4. In data set [6], this compound registered a Survivors of 5. The LD50 in data set [7] came out at 21.2 mg/kg; in data set [8], 22.4 mg/kg.

Compound `CN(CC(N)=O)C(=O)N(CCCl)N=O` [SARCNU] showed a half-life in data set [1] of 330 min. The same compound returned a Mean survival days in data set [2] above 60. For the same compound, the maximal effective dose in data set [3] is 225 mg/kg/day. In data set [4], this compound yielded an ILS above 710%. The Therapeutic index in data set [5] amounted to 15.5. The Survivors in data set [6] is on record as 5. Besides, the LD50 in data set [7] came out at 392 mg/kg; in data set [8], 427 mg/kg.

For `NC(=O)CCCNC(=O)N(CCCl)N=O`, the half-life in data set [1] was 72.5 min. In data set [2], this compound returned a Mean survival days above 60. The compound also showed a maximal effective dose in data set [3] of 16 mg/kg/day. In addition, the ILS in data set [4] was above 733.3%. In data set [5], the Therapeutic index is 7.3. In data set [6], the Survivors was 5.

`NC(=O)C(Cc1ccccc1)NC(=O)N(CCCl)N=O` (centres undefined) gave a half-life in data set [1] of 49.9 min. In data set [2], this compound came in with a Mean survival days above 38.2. For the same compound, the maximal effective dose in data set [3] came to 32 mg/kg/day. Further, in data set [4], the ILS is given as above 445.7%. Further, in data set [5], the Therapeutic index is 3.8. The Survivors in data set [6] worked out at 1.

For `CC(C)CC(NC(=O)N(CCCl)N=O)C(N)=O` (centres undefined), in data set [1], the half-life amounted to 48.3 min. Besides, the Mean survival days in data set [2] is above 60. The same compound registered a maximal effective dose in data set [3] of 24 mg/kg/day. In addition, the ILS in data set [4] was above 757.1%. Also, the Therapeutic index in data set [5] was found to be 11.4. The Survivors in data set [6] was 5.

In data set [1], `CC(NC(=O)N(CCCl)N=O)C(N)=O` (centres undefined) had a half-life of 37 min. The compound further registered a Mean survival days in data set [2] above 60. Further, the maximal effective dose in data set [3] is 8 mg/kg/day. In data set [4], this compound registered an ILS above 710.8%. Further, the Therapeutic index in data set [5] was found to be 14.3. The compound also gave a Survivors in data set [6] of 5.

Values taken from ChEMBL document CHEMBL1122210, “(2-Chloroethyl)nitrosourea congeners of amino acid amides” (J Med Chem, 1982).
